Tested on: HCT-116
Experiment: Cytotoxicity against human HCT-116 cells assessed as inhibition of cell growth measured after 72 hrs by CellTiter-Glo reagent based luminescence assay
Type: functional
Settings: HCT-116, 72 h
Method in brief: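 Cells (HCT-116 in McCoy's 5A; U87-MG in DMEM 4.5 g/L glucose; all with 10% serum, 1% glutamine, 37 °C, 5% CO2) seeded at 3 × 10³/well, treated after 24 h with 10 final concentrations by serial dilution; vehicle controls. After 72 h, CellTiter-Glo luminescence; IC50 from four- or five-parameter logistic fit, triplicate, mean of three experiments.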

`COCc1cc2cc(N(C)c3cc(C)nc4ccccc34)ccc2n1C` showed an IC50 of 10.2 nM.

`Cc1cc(N(C)c2ccc3c(c2)cc(CO)n3C)c2ccccc2n1` showed an IC50 of 16.4 nM.

Work on `COc1cc2nc(Cl)nc(N(C)c3ccc4c(c3)cc3n4CCOC3)c2cc1OC` yielded an IC50 of 361 nM.

`C=C(c1cc(OC)c(OC)c(OC)c1)c1ccc2c(c1)cc1n2CC=CC1` gave an IC50 of 970 nM.

`CN(c1ccc2c(c1)cc1n2CCOC1)c1cc(C#N)nc2ccccc12` showed an IC50 of 2.8 nM.

`COCc1cc2cc(N(C)c3cc(OC)c(OC)c(OC)c3)ccc2n1C` showed an IC50 of 47.5 nM.

In the case of `Cc1cc(N(C)c2ccc3c(c2)cc2ccccn23)c2ccccc2n1`, the IC50 is reported as 78.4 nM.

`COc1cc(N(C)c2ccc3c(c2)cc2n3CCOC2)cc(OC)c1OC` was tested, and the IC50 was 29.2 nM.

With `CCn1c(CO)cc2cc(N(C)c3cc(OC)c(OC)c(OC)c3)ccc21` the IC50 was 987 nM.

In the case of `C=C(c1ccc2c(c1)cc1n2CC=CC1)c1cc(C)nc2ccccc12`, the IC50 is reported as 25.7 nM.

Compound `Cc1cc(N(C)c2ccc3c(c2)cc2n3CCOC2)c2ccccc2n1` has an IC50 of 3.22 nM.

`C=C(c1cc(OC)c(OC)c(OC)c1)c1ccc2c(c1)cc(COC)n2C` showed an IC50 of 72.4 nM.

`C=C(c1cc(OC)c(OC)c(OC)c1)c1ccc2c(c1)cc(CO)n2C` showed an IC50 of 2.12 nM.
